pIC50, pKi: −log10 of the molar value.
Key:
[1] = molecular target: T1, Caspase-3 (Homo sapiens, UniProt P42574); experiment: Inhibition of recombinant human caspase-3
T1 sequence (P42574 whole entry): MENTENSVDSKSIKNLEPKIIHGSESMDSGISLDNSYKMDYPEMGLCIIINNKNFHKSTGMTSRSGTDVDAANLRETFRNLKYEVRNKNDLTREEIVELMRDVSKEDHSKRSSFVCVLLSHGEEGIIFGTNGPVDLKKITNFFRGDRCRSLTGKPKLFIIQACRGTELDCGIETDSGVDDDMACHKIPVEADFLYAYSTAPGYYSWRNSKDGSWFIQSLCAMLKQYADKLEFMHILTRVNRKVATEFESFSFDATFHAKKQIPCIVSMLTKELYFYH

[2] = molecular target: T2, Caspase-6 (Homo sapiens, UniProt P55212); experiment: Inhibitory activity against Caspase-6; settings: read-out: Ki app
T2 sequence (P55212 whole entry): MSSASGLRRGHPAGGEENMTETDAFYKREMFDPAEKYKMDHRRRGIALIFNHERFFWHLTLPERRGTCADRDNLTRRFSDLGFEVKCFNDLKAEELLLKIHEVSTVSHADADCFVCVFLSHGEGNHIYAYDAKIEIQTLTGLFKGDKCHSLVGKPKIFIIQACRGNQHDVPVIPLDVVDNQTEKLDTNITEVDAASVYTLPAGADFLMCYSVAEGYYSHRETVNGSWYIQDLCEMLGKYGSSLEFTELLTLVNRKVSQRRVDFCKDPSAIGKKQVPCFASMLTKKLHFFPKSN
In short: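 Recombinant full-length human caspase 6 (~10 units/assay) in 50 mM Tris-HCl pH 7.4 with 0.1% CHAPS, 1.5 mM MgCl2, 1 mM EDTA and 5 mM β-mercaptoethanol. Substrate 10 μM Ac-DEVD-AMC. AMC monitored at 360/460 nm, 30 °C, final DMSO 5%. Single-dose screen (typically 5–50 μM), then IC50 determination.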

[3] = molecular target: T3, Caspase-7 (Homo sapiens, UniProt P55210); experiment: Inhibitory activity against Caspase-7; settings: read-out: Ki app
T3 sequence (P55210 whole entry): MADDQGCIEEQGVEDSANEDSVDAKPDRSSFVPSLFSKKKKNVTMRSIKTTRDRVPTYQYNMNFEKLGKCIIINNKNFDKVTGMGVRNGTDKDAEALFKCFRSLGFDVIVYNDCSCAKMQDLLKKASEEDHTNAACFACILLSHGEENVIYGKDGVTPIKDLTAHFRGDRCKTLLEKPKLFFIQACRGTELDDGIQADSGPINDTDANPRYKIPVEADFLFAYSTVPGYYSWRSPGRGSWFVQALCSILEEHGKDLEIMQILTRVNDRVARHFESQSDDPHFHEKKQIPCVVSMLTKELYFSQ
In short: (§1)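 Recombinant full-length human caspase 3 or 7, ~10 units/assay (1 unit = 1 pmol AMC/min). Substrate 10 μM Ac-DEVD-AMC. AMC fluorescence at 360/460 nm, 30 °C, with 5% final DMSO. Single-dose screen (typically 5–50 μM), then IC50 curves; repeated IC50s had CVs typically <30%.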

[4] = molecular target: Caspase-8 (Homo sapiens, UniProt Q14790); experiment: Inhibitory activity against Caspase-8; settings: read-out: Ki app
In short: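 Recombinant full-length human caspase 8, ~10 units/assay, in Na+MOPS pH 7.5 with 10% glycerol, 0.25 mM EDTA and 5 mM β-mercaptoethanol. Substrate 10 μM Ac-IETD-AMC. Fluorescence at 360/460 nm, 30 °C, 5% final DMSO. Compounds screened at a single dose (typically 5–50 μM), then full IC50 curves for actives.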

[5] = molecular target: T4, Caspase-2 (Homo sapiens, UniProt P42575); experiment: Inhibitory activity against caspase-2; settings: read-out: Ki app
T4 sequence (P42575 whole entry): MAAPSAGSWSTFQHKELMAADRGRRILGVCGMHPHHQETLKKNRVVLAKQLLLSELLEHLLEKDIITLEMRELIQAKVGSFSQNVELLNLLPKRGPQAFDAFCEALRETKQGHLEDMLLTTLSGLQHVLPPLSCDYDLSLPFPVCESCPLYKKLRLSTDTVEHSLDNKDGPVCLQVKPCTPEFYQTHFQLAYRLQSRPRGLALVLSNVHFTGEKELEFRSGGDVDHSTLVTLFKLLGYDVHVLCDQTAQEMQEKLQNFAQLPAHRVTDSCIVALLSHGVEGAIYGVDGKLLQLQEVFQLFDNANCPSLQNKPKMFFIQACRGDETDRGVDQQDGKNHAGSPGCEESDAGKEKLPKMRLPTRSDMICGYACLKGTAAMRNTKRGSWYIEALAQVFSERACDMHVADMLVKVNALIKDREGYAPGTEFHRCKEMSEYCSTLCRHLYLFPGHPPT
In short: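 Recombinant full-length human caspase 2 (~10 units/assay) in 50 mM sodium acetate pH 6.2 with 10% glycerol, 0.25 mM EDTA and 5 mM β-mercaptoethanol. Substrate 25 μM Ac-VDVAD-AMC. Fluorescence at 360/460 nm, 30 °C, final DMSO 5%. Compounds screened at a single dose (typically 5–50 μM), then full IC50 curves where activity was seen.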

[6] = molecular target: T1, Caspase-3; experiment: Inhibitory activity against caspase-3; settings: read-out: Ki app; in short: as §1
[7] = molecular target: T5, Caspase-9 (Homo sapiens, UniProt P55211); experiment: Inhibitory activity against Caspase-9; settings: read-out: Ki app
T5 sequence (P55211 whole entry): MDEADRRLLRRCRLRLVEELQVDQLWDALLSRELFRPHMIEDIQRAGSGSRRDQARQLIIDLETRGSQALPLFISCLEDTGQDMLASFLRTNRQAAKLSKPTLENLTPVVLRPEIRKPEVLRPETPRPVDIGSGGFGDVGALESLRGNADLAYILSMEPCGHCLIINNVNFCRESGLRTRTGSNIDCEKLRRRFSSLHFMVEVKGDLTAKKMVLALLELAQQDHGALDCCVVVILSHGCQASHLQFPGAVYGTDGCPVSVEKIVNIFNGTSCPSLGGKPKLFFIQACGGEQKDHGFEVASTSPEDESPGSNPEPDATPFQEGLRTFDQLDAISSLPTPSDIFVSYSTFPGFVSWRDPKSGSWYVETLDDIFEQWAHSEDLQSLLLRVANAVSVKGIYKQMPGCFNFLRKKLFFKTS

[8] = molecular target: T6, Caspase-1 (Homo sapiens, UniProt P29466); experiment: Inhibitory activity against caspase-1; settings: read-out: Ki app
T6 sequence (P29466 whole entry): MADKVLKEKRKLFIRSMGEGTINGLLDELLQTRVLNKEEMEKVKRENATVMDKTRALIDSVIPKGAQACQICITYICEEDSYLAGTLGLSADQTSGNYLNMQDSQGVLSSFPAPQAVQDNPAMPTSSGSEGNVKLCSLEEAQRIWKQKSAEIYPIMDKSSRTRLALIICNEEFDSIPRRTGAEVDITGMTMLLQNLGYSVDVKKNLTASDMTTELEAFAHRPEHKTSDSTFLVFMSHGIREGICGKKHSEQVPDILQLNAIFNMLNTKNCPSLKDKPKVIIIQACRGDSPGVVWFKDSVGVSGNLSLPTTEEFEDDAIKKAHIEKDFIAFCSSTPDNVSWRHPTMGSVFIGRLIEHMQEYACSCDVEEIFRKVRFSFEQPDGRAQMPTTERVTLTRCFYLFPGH
In short: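 Recombinant full-length human caspase 1, ~10 units/assay, in 25 mM K+HEPES pH 7.5 with 10% sucrose, 0.1% CHAPS and 5 mM β-mercaptoethanol. Substrate 10 μM Ac-YVAD-AMC. AMC read at 360/460 nm, 30 °C, with 5% final DMSO. Single-dose screen (typically 5–50 μM), followed by IC50 curves for active compounds.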

[9] = molecular target: T7, Caspase-4 (Homo sapiens, UniProt P49662); experiment: Inhibitory activity against caspase-4; settings: read-out: Ki app
T7 sequence (P49662 whole entry): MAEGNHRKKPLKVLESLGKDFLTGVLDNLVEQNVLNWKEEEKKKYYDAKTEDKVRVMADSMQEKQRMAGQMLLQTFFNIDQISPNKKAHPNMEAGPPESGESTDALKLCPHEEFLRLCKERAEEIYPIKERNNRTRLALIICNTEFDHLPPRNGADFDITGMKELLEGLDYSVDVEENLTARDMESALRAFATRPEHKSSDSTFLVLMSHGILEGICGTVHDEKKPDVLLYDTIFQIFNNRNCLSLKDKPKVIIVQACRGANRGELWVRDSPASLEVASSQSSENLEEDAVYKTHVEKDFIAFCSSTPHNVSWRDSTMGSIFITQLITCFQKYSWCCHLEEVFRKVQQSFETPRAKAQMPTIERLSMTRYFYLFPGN
In short: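 Recombinant full-length human caspase 4, ~10 units/assay, in potassium acetate pH 5.8 with 1 mM EDTA, 10% sucrose, 0.1% CHAPS and 5 mM β-mercaptoethanol. Substrate 100 μM Ac-LEED-AMC. Read at 360/460 nm, 30 °C, 5% final DMSO. Single-dose screen (typically 5–50 μM), then IC50 curves for actives.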

[10] = test system: C20/A4; experiment: In vitro inhibition of Chondrocyte cell line C20/A4 apoptosis at 25 uM of compound; format: functional, Homo sapiens
In short: (§2)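 Immortalized human chondrocyte line C20/A4 seeded at 20 000 cells/well overnight, then exposed 24 h to 4 μg/mL camptothecin with or without compound. Floating and adherent cells combined and lysed 30 min at 4 °C, then clarified at 14000g. Mono- and oligonucleosome DNA fragments measured by cell death ELISA; result expressed as % inhibition of apoptosis.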

[11] = test system: C20/A4; experiment: In vitro inhibition of Chondrocyte cell line C20/A4 apoptosis at 10 uM of compound; format: functional, Homo sapiens; in short: as §2

Caspase-8, sequence (Q14790 217-374 limits assumed): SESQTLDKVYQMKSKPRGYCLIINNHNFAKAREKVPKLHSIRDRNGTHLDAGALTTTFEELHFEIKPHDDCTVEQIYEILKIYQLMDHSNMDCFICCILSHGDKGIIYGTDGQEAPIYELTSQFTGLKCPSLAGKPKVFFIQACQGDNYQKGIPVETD
Caspase-8, sequence (Q14790 385-479 limits assumed): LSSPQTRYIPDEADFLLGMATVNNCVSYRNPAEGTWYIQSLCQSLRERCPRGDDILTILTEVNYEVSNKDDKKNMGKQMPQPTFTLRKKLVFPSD

| pIC50 [1] | pKi [2] | pKi [3] | pKi [4] | pKi [5] | pKi [6] | pKi [7] | pKi [8] | pKi [9] | SMILES | Inhibition [10] | Inhibition [11] |
| --- | --- | --- | --- | --- | --- | --- | --- | --- | --- | --- | --- |
| 6.60 | 6.00 | 6.77 | 4.51 | < 4.60 | 6.89 | 5.30 | 4.74 | 5.30 | O=C1C(=O)N(Cc2ccccc2)c2ccc([N+](=O)[O-])cc21 |  |  |
| 6.00 | 5.77 | 6.54 | < 4.30 | < 4.30 | 6.30 | 5.14 | 4.92 | 5.40 | CN1C(=O)C(=O)c2cc([N+](=O)[O-])ccc21 |  |  |

The next lines start with the compound.

| SMILES | pIC50 [1] | pKi [2] | pKi [3] | pKi [4] | pKi [5] | pKi [6] | pKi [7] | pKi [8] | pKi [9] | Inhibition [10] | Inhibition [11] |
| --- | --- | --- | --- | --- | --- | --- | --- | --- | --- | --- | --- |
| CN1C(=O)C(=O)c2ccccc21 | < 4.30 |  |  |  |  |  |  |  |  |  |  |
| O=C1Nc2ccc(S(=O)(=O)N3CCCC3)cc2C1=O | 5.55 | < 4.30 | 5.52 | < 4.30 | < 4.30 | 5.85 | 4.92 | 5.05 | < 4.30 |  |  |
| O=C1C(=O)N(Cc2ccncc2)c2ccc(S(=O)(=O)N3CCC[C@H]3COc3ccccc3)cc21 |  |  |  |  |  |  |  |  |  | 89% | 64% |

Reference: ChEMBL document CHEMBL1134769, “Potent and selective nonpeptide inhibitors of caspases 3 and 7” (J Med Chem, 2001)
